Screening data (PubChem)
ERp5 block: ERp5 (human) disulfide isomerase inhibition; Q15084; ERp5 insulin aggregation, absorbance 650 nm, 90 min; inhibition, % at 9.99 µM; 350,000 tested, 0.05% active;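 active = mean replicate inhibition above about 25%, with every replicate also reaching it, limit read from the data, passing the limit was not always enough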
Target sequence (Q15084 whole entry, looked up): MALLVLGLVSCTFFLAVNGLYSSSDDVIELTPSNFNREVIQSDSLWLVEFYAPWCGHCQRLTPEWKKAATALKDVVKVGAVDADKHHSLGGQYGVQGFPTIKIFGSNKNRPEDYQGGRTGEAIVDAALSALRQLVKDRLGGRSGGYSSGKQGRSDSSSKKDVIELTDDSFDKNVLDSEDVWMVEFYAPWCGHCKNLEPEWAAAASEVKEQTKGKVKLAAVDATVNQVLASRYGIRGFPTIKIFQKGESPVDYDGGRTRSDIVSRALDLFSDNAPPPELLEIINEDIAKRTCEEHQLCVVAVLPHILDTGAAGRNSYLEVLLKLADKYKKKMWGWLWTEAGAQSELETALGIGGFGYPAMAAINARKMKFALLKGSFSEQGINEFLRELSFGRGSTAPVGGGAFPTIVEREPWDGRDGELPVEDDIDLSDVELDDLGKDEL
VIM-2 inh: inhibitors of Pseudomonas aeruginosa VIM-2 metallo-beta-lactamase; purified VIM-2, nitrocefin hydrolysis, epi-absorbance fluorescence; inhibition, % at 5.6 µM; 290,000 tested, 0.89% active; AID 1527;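 active = inhibition above the mean of all tested compounds plus 3 SD, cutoff set per screening run, cut at about 7.5% in these data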;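 note: red hydrolysis product quenches plate fluorescence so inhibitors raise well fluorescence; 0% = enzyme with DMSO and 100% = DMSO without enzyme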
PvdQ acylase: blocks Pseudomonas aeruginosa PvdQ acylase activity; purified PvdQ acylase, fluorescence plate reader; inhibition, % at 10 µM; 340,000 tested, 0.063% active; in the data active = inhibition above about 30%, passing the limit was not always enough;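 note: 0% = vehicle neutral wells and 100% = reference inhibitor wells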
PDI inh: inhibitors of human protein disulfide isomerase; 350,000 tested, 0.052% active; inhibition, % at 10 µM; PDI insulin aggregation turbidity, A650, 90 min;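 active = mean inhibition across replicates of 30% or more, whatever share of single replicates reach that level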
IMP-1 inhibitor: inhibitors of Pseudomonas aeruginosa IMP-1 metallo-beta-lactamase | purified IMP-1, nitrocefin hydrolysis, epi-absorbance fluorescence | inhibition, % at 5.6 µM | 290,000 tested, 0.45% active | AID 1556;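 active = inhibition above the mean plus 3 SD of all compounds in the same screening run, cut at about 4.5% in these data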;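 note: 0% = IMP-1 with DMSO and 100% = DMSO wells lacking enzyme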
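System: Purified recombinant IMP-1 metallo-beta-lactamase enzyme | Measured by: Fluorescence quenching readout, ex 480/em 530 nm | Replication: Singlicate | Incubation: 15 min preincubation plus 25 min reaction at 25 °C | Evaluation: Percent inhibition from optical density relative to buffer-blank wells | Benchmarks: DMSO with and without IMP-1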
PglD inh: PglD (C. jejuni) enzyme inhibition | purified PglD enzyme, DTNB colorimetric CoA detection | inhibition, % at 12.5 µM | 360,000 tested, 0.098% active | AID 602405; in the data active = inhibition above about 16%, passing the limit was not always enough
* = called active by the depositor; . = no result given. Only some compounds are listed: those with a hit (about 1% of all), similar ones and a draw of the others.

SMILES	ERp5 block	VIM-2 inh	PvdQ acylase	PDI inh	IMP-1 inhibitor	PglD inh
COc1ccc(Nc2cc(C)nc3ncnn23)cc1Cl	-4	9.4*	1	-40	-5	4
O=C(C[C@@H]1CC[C@@H]2[C@H](COC[C@@H](O)CN2Cc2ccc(F)cc2)O1)N1CCc2ccccc2C1	-4	.	.	.	.	25*
Cc1c(Cc2ccccc2)c(=O)oc2c(C)c(OC(C)C(=O)N[C@@H](Cc3ccccc3)C(=O)O)ccc12 (stereo partly specified)	-1	-3	-1	.	-4	1
N=c1c(C(=O)NCC2CCCO2)cc2c(=O)n3ccccc3nc2n1Cc1ccco1 (stereo unspecified)	1	3	-18	1	-4	-3
CCC(C)NS(=O)(=O)c1ccc(OC)c(Cl)c1Cl (stereo unspecified)	.	-2	35*	1	-3	0
Cc1c(C)c2c(OCC(=O)NCc3cccnc3)cc3c(c2oc1=O)CCC(C)(C)O3	-8	8.8*	9	.	-4	-2
O=C1NN(c2ccccc2)C(=O)/C1=C\c1ccccc1OCC(=O)N1CCOCC1	.	-1	-12	-2	4.5*	5
COc1cccc(S(=O)(=O)Nc2ccc3c(c2)C(=O)N(C)[C@H]2CC[C@@H](CC(=O)O)O[C@H]2CO3)c1	.	.	.	.	.	2
CCCC(O)C#Cc1cnc2c(c1)C(=O)N([C@H](C)CO)C[C@H](C)[C@H](CN(C)C(=O)NC(C)C)O2 (stereo partly specified)	.	.	.	.	.	2
O=C(Nc1ccc(Cl)cc1C(=O)Nc1ccncc1)c1ccco1	.	8.2*	2	1	-3	-5
CCCNC(=O)N(C)C[C@H]1Oc2cc(C#CCC(C)C)ccc2S(=O)(=O)N([C@H](C)CO)C[C@H]1C	0	.	.	.	.	3
COc1ccc2c3c(n(C)c2c1)[C@@H](CO)N(S(=O)(=O)c1ccc(C)cc1)CC31CCN(S(=O)(=O)c2ccc(C)cc2)CC1	-7	.	.	.	.	.
CC(=O)Nc1ccc(N2C(=O)CSC2c2ccccc2)cc1 (stereo unspecified)	2	-6	-14	-2	4.8*	0
COc1ccc(OC)c(NC(=O)N2CCCc3ccccc32)c1	5	-1	-4	3	0	5
CC(C)NC(=O)N[C@@H]1CC[C@H](CCn2cc(-c3ccc(F)cc3)nn2)O[C@@H]1CO	-1	.	.	.	.	-3
O=C(Nc1ccc(Cl)c(S(=O)(=O)Nc2ccccc2Cl)c1)c1cccs1	.	-3	-8	-6	-2	4
N=c1c(C(=O)NCC2CCCO2)cc2c(=O)n3ccccc3nc2n1Cc1ccc(F)cc1 (stereo unspecified)	-7	9.7*	-36	-1	0	-10
O=S(=O)(Cc1ccccc1)NCC[C@@H]1CC[C@H](NS(=O)(=O)c2ccc(F)cc2)[C@H](CO)O1	.	.	.	.	.	3
COc1ccc(S(=O)(=O)c2c(N)n(Cc3ccco3)c3nc4ccccc4nc23)cc1	.	5	-20	-2	5.6*	-2
O=C1C2C(C(=O)N1CCc1ccccc1)C1C=CC2C12CC2 (stereo unspecified)	-5	-3	2	1	0	-3
C[C@@H]1CN([C@@H](C)CO)C(=O)c2cc(NS(=O)(=O)c3ccccc3)ccc2O[C@H]1CN(C)C(=O)Nc1ccc2c(c1)OCO2	58*	.	.	.	.	2
C[C@H]1CN([C@@H](C)CO)C(=O)c2cc(NC(=O)CCC(F)(F)F)ccc2O[C@@H]1CN(C)C(=O)Nc1ccccc1	-1	.	.	.	.	2
CC=Cc1ccc2n(c1=O)C[C@H]1[C@H](CO)[C@@H](C(=O)NC3CCC3)[C@@H]2N1Cc1ccncc1 (mixture of isomers)	1	.	.	.	.	.
CCCc1nc(SCc2cccnc2)c2c(=O)n(C)c(=O)n(C)c2n1	-2	10*	-4	.	-5	-4
Cc1noc(C)c1S(=O)(=O)Nc1ccc2c(c1)CC(=O)N([C@H](C)CO)C[C@@H](C)[C@@H](CN(C)C(=O)Nc1ccccc1)O2	-1	.	.	.	.	.
SMILES	ERp5 block	VIM-2 inh	PvdQ acylase	PDI inh	IMP-1 inhibitor	PglD inh
C=CCc1c(C)[nH]c(=S)c(C#N)c1C	.	1	-10	10	9.3*	-3
COc1ccc(OC)c(N2CC(O)=C(c3nc4ccccc4s3)C2=N)c1	.	-3	-8	0	4.5*	7
C[C@@H]1CCCCO[C@@H](CN(C)C(=O)c2ccccc2)[C@H](C)CN([C@H](C)CO)C(=O)c2cc(NS(=O)(=O)c3ccc(F)cc3)ccc2O1	1	.	.	.	.	0
CCN(CC)C(=O)c1ccccc1NC(=O)c1cccc(S(=O)(=O)N(CC)CC)c1	3	-2	1	-14	-2	.
O=C(NC1CCS(=O)(=O)C1)c1cccc(Br)c1 (stereo unspecified)	-2	.	41*	1	.	1
O=C(c1ccc(Cl)cc1)c1c[nH]cc1-c1ccccc1	.	2	-17	-3	4.5*	-4
CN(C)C(=O)C[C@@H]1C[C@H]2c3cc(NS(C)(=O)=O)ccc3O[C@H]2[C@@H](CO)O1	93*	.	.	.	.	1
COc1ccc(/C=N/N(C)C2=NS(=O)(=O)c3ccccc32)cc1	-3	1	-15	-3	-2	-4
Cc1ccc(S(=O)(=O)NC(=O)c2ccc(-c3ccc(C)c4ccccc34)o2)cc1	0	-4	0	-1	4.7*	1
COc1ccc(NC(=O)N(C)C[C@@H]2OCCCC[C@@H](C)Oc3ccc(NS(=O)(=O)c4ccc(OC)cc4)cc3C(=O)N([C@@H](C)CO)C[C@@H]2C)cc1	8	.	.	.	.	.
Cc1cccc(C(=O)N/N=C/c2coc3ccccc3c2=O)c1	2	-4	-14	0	5.8*	-5
CN(C)C(=O)c1ccc(-c2ccc([C@@H]3[C@H](CO)N4CCCCN(Cc5cncnc5)C[C@@H]34)cc2)cc1	-1	.	.	.	.	0
O=C1N=c2ccccc2=C1c1sc(Nc2cccc(O)c2)nc1O	5	-3	-8	-4	-6	-4
COc1ccc(CCNc2nc3ccccc3n3cnnc23)cc1OC	-3	-2	3	0	-3	1
CCN1CCN(CC(=O)Nc2ccccc2)C(=O)C1=O	0	5	-13	12	4.6*	4
CC(C)OCCCNC(=O)c1cc2c(=O)n(C)c3ccccc3c2n1C	-2	10*	-9	.	0	0
O=C(Nc1cccc(Cl)c1)c1cccc(N2C(=O)C3CC=CCC3C2=O)c1 (stereo unspecified)	5	1	-7	-2	18*	5
CC(C(=O)Nc1ccc(C#N)cc1)N(C)Cc1cccs1 (stereo unspecified)	1	0	-11	12	-2	-1
COc1ccc2c3c(n(C)c2c1)[C@H](CO)N(C(C)=O)CC31CN(Cc2nccs2)C1	1	.	.	.	.	.
Cc1noc(C)c1NC(=O)N(C)C[C@@H]1Oc2ccc(NC(=O)CCC(F)(F)F)cc2CC(=O)N([C@@H](C)CO)C[C@H]1C	1	.	.	.	.	0
Cc1ccc(C(=O)N/N=C\c2ccc(OC(=O)c3cccc(F)c3)cc2)cn1	0	-3	-9	-89	-2	3
COC(=O)c1c(-c2cccs2)csc1NC(=O)c1cccnc1	.	11*	6	-3	-3	-2
